{
  "source": "ChEMBL document CHEMBL5661977",
  "about": "“BI 6727, a Polo-like kinase inhibitor with improved pharmacokinetic profile and broad antitumor activity” (Clin Cancer Res, 2009)",
  "key": {"Granta-519": {"system": "Granta-519", "assay": "Antimitotic activity against human Granta-519 cells assessed as inhibition of cell proliferation incubated for 72 hrs by Alamar blue based fluorescence spectrophotometric analysis", "format": "functional", "conditions": "Granta-519, 72 h", "in_short": "(§1)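 Cancer cell lines were cultured per supplier instructions and exposed to various inhibitor concentrations for 72 h. Growth was read as Alamar blue conversion by fluorescence. EC50 (50% growth inhibition) was extrapolated from the dose-response curve fit.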"}, "[1]": {"assay": "Volume of distribution at steady state in BomTac:NMRI-Foxn1nu mouse at 35 mg/kg, iv by HPLC-MS/MS analysis", "format": "ADME, organism-based", "conditions": "in vivo, read-out: Vdss", "in_short": "(§2)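 Female nude mice, n = 3, single i.v. dose (vehicle 0.1 N HCl diluted with 0.9% NaCl, 10 mL/kg). BI 6727 measured in EDTA plasma at several times by HPLC-MS/MS with internal standard. Parameters came from noncompartmental analysis. Terminal half-life was taken from the last two time points after i.v. dosing.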"}, "HCT-116 [2]": {"system": "HCT-116", "assay": "Antitumor activity against human HCT-116 cells xenografted in BomTac:NMRI-Foxn1nu mouse assessed as T/C at 25 mg/kg, iv administered twice a week upto 6 weeks relative to control", "format": "functional", "in_short": "(§3)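 Female nude mice bore s.c. HCT 116 (2×10^6 cells), NCI-H460 (1×10^6 cells) or serially transplanted CXB1 tumor pieces. At ~50–100 mm³, mice were randomized into groups of 10 and dosed i.v. (0.1 N HCl/saline) or by gavage (0.5% hydroxyethyl-cellulose) at 10 mL/kg. Calipers read thrice weekly, volume = length×width²×π/6. T/C from median volumes on the last day.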"}, "[3]": {"assay": "AUC (0 to infinity) in BomTac:NMRI-Foxn1nu mouse at 35 mg/kg, iv by HPLC-MS/MS analysis", "format": "ADME, organism-based", "conditions": "in vivo", "in_short": "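Single i.v. dose: male Wistar rats (n=4) by 5-min infusion, female nude mice (n=3). EDTA plasma was sampled at various times and extracted with internal standard, NaOH, methanol/formic acid and acetonitrile. Analysis by LC-MS/MS (ESI+, C18, ammonium acetate pH 4.0/acetonitrile gradient). Noncompartmental parameters; AUC by trapezoidal rule.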"}, "Raji": {"system": "Raji", "assay": "Antimitotic activity against human Raji cells assessed as inhibition of cell proliferation incubated for 72 hrs by Alamar blue based fluorescence spectrophotometric analysis", "format": "functional", "in_short": "as §1"}, "NCI-H460 [4]": {"system": "NCI-H460", "assay": "Antimitotic activity against human NCI-H460 cells assessed as accumulation of monopolar spindles at 100 nmol/L incubated for 24 hrs by immunofluorescence analysis", "format": "functional, cell-based", "in_short": "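NCI-H460 cells on chamber slides were treated next day for 24 h with inhibitor or 0.1% DMSO vehicle. They were fixed and permeabilized with 4% formaldehyde/Triton X-100 for 5 min at RT, then stained with anti-tubulin and anti-phospho-Ser10 histone H3 (1:500 in PBS/2% BSA) plus DAPI 0.05 µg/mL. Imaged by fluorescence microscopy.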"}, "HCT-116 [5]": {"system": "HCT-116", "assay": "Antitumor activity against human HCT-116 cells xenografted in BomTac:NMRI-Foxn1nu mouse assessed as tumor regression at 15 mg/kg, iv administered twice a week on consecutive days", "format": "functional, organism-based", "in_short": "as §3"}, "[6]": {"assay": "Antitumor activity against human CXB1 cells xenografted in BomTac:NMRI-Foxn1nu mouse assessed as T/C at 15 mg/kg, iv administered twice a week upto 6 weeks relative to control", "format": "functional, CXB1 cell", "in_short": "as §3"}, "HCT-116 [7]": {"system": "HCT-116", "assay": "Antitumor activity against human HCT-116 cells xenografted in BomTac:NMRI-Foxn1nu mouse assessed as […] in tumor size at 20 mg/kg, iv administered twice a week on consecutive days", "format": "functional, organism-based"}, "[8]": {"assay": "AUC (0 to 24 hrs) in human HCT-116 cells xenografted in BomTac:NMRI-Foxn1nu mouse at 7 mg/kg, po administered daily upto 6 weeks by HPLC-MS/MS analysis", "format": "ADME, organism-based", "conditions": "in vivo, 1008 h"}, "HCT-116 [9]": {"system": "HCT-116", "assay": "Antitumor activity against human HCT-116 cells xenografted in BomTac:NMRI-Foxn1nu mouse assessed as T/C at 20 mg/kg, iv administered once a week upto 6 weeks relative to control", "format": "functional", "in_short": "as §3"}, "[10]": {"assay": "AUC (0 to 24 hrs) in human HCT-116 cells xenografted in BomTac:NMRI-Foxn1nu mouse at 50 mg/kg, po administered once a week upto 6 weeks by HPLC-MS/MS analysis", "format": "ADME, organism-based", "conditions": "in vivo, 1008 h"}, "NCI-H460 [11]": {"system": "NCI-H460", "assay": "Induction of apoptosis in human NCI-H460 cells assessed as cleaved PRAP fragment level at 100 nmol/L incubated for 24 hrs by westernblot analysis", "format": "functional, cell-based", "in_short": "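Exponentially growing NCI-H460 cells treated with compound or DMSO control for 24 or 48 h, then harvested. Cleaved PARP fragment detected by Western blot.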"}, "HCT-116 [12]": {"system": "HCT-116", "assay": "Antitumor activity against human HCT-116 cells xenografted in BomTac:NMRI-Foxn1nu mouse assessed as the number of apoptotic cells in large intestine at 40 mg/kg, iv", "format": "functional, organism-based", "in_short": "(§4)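 Female nude mice bore s.c. HCT 116 tumors (~200 mm³) and received a single i.v. 40 mg/kg dose or vehicle (n=3 per group per time). Tumor, small intestine and large intestine were taken at 6, 24 and 48 h. Frozen sections were stained for pSer10 histone H3 (immunoperoxidase) or by TUNEL. Positive area was calculated as % of tumor cell area; Student's t test.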"}, "HCT-116 [13]": {"system": "HCT-116", "assay": "Antitumor activity against human HCT-116 cells xenografted in BomTac:NMRI-Foxn1nu mouse assessed as mitotic index in small intestine at 40 mg/kg, iv", "format": "functional, organism-based", "in_short": "as §4"}, "THP-1": {"system": "THP-1", "assay": "Antimitotic activity against human THP-1 cells assessed as inhibition of cell proliferation incubated for 72 hrs by Alamar blue based fluorescence spectrophotometric analysis", "format": "functional", "conditions": "THP-1, 72 h", "in_short": "as §1"}, "[14]": {"assay": "Cmax in BomTac:NMRI-Foxn1nu mouse at 35 mg/kg, iv by HPLC-MS/MS analysis", "format": "ADME, organism-based", "conditions": "in vivo", "in_short": "as §2"}, "HCT-116 [15]": {"system": "HCT-116", "assay": "Antitumor activity against human HCT-116 cells xenografted in BomTac:NMRI-Foxn1nu mouse assessed as T/C at 30 mg/kg, iv administered once a week upto 6 weeks relative to control", "format": "functional", "in_short": "as §3"}, "NCI-H460 [16]": {"system": "NCI-H460", "assay": "Antimitotic activity against human NCI-H460 cells assessed as inhibition of cell proliferation incubated for 72 hrs by Alamar blue based fluorescence spectrophotometric analysis", "format": "functional", "conditions": "NCI-H460, 72 h", "in_short": "as §1"}, "NCI-H460 [17]": {"system": "NCI-H460", "assay": "Antimitotic activity against human NCI-H460 cells assessed as G2-M arrest with apoptosis at 100 nmol/L incubated for 24 hrs by PI staining based flow cytometric analysis", "format": "functional, cell-based", "in_short": "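Log-phase NCI-H460 cells were treated with 0.1% DMSO or inhibitor (dose series for 24 h; 100 nmol/L time course at 0, 24, 48, 72 h). Cells were fixed in 80% ethanol, permeabilized with 0.25% Triton X-100 for 5 min, then given 0.1% RNase plus 10 µg/mL propidium iodide for 20 min at RT. DNA content was read by flow cytometry.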"}, "[18]": {"assay": "Cmax in BomTac:NMRI-Foxn1nu mouse at 50 mg/kg, po by HPLC-MS/MS analysis", "format": "ADME, organism-based", "conditions": "in vivo", "in_short": "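Single oral gavage of BI 6727 suspended in 0.5% hydroxyethyl-cellulose (10 mL/kg) to female nude mice or male Wistar rats. EDTA plasma levels measured over time by HPLC-MS/MS with internal standard. AUC0-24 by trapezoidal rule. Parameters from noncompartmental analysis.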"}, "HL-60": {"system": "HL-60", "assay": "Antimitotic activity against human HL-60 cells assessed as inhibition of cell proliferation incubated for 72 hrs by Alamar blue based fluorescence spectrophotometric analysis", "format": "functional", "conditions": "HL-60, 72 h", "in_short": "as §1"}},
  "note": "The source made the active and inactive calls. The calls are words filed in the database; no cut-off is given here.",
  "data": [
    {"compound": "CC[C@@H]1C(=O)N(C)c2cnc(Nc3ccc(C(=O)N[C@H]4CC[C@H](N5CCN(CC6CC6)CC5)CC4)cc3OC)nc2N1C(C)C", "note": "[VOLASERTIB]", "values": [
      {"measurement": "EC50", "setting": "Granta-519", "result": 15, "unit": "nM"},
      {"measurement": "Vd", "setting": "[1]", "result": 7.6, "unit": "L/kg"},
      {"measurement": "T/C", "setting": "HCT-116 [2]", "result": 0.3, "unit": "%"},
      {"measurement": "AUC(0-inf)", "setting": "[3]", "result": 100, "unit": "µM·h"},
      {"measurement": "EC50", "setting": "Raji", "result": 37, "unit": "nM"},
      {"measurement": "Activity", "setting": "NCI-H460 [4]", "result": "Active"},
      {"measurement": "Activity", "setting": "HCT-116 [5]", "result": "Active"},
      {"measurement": "T/C", "setting": "[6]", "result": 12, "unit": "%"},
      {"measurement": "Activity", "setting": "HCT-116 [7]", "result": "Active"},
      {"measurement": "AUC", "setting": "[8]", "result": 44, "unit": "µM·h"},
      {"measurement": "T/C", "setting": "HCT-116 [9]", "result": 9, "unit": "%"},
      {"measurement": "AUC", "setting": "[10]", "result": 44, "unit": "µM·h"},
      {"measurement": "Activity", "setting": "NCI-H460 [11]", "result": "Active"},
      {"measurement": "Activity", "setting": "HCT-116 [12]", "result": "inactive"},
      {"measurement": "Activity", "setting": "HCT-116 [13]", "result": "inactive"},
      {"measurement": "EC50", "setting": "THP-1", "result": 36, "unit": "nM"},
      {"measurement": "Cmax", "setting": "[14]", "result": 7.1, "unit": "µM"},
      {"measurement": "T/C", "setting": "HCT-116 [15]", "result": 3, "unit": "%"},
      {"measurement": "EC50", "setting": "NCI-H460 [16]", "result": 21, "unit": "nM"},
      {"measurement": "Activity", "setting": "NCI-H460 [17]", "result": "Active"},
      {"measurement": "Cmax", "setting": "[18]", "result": 5.7, "unit": "µM"},
      {"measurement": "EC50", "setting": "HL-60", "result": 32, "unit": "nM"}
    ]}
  ]
}
